Shown are actives, neighbours in structure and some others; about 5.7% of the full set was active somewhere.
CSC inhib: cancer stem cell inhibition; cancer stem cell-like cells viability, luminescence; inhibition, % at 7.5 µM; 300,000 tested, 1.1% active; AID 2717; in the data active = inhibition above about 75%; inconclusive = no clear call, values can overlap the other calls; tested in HMLE shEcad cells
Mdm2 MdmX PPI: disrupts the human Mdm2-MdmX interaction | O15151+Q00987 | SaOS-2 split-luciferase Mdm2/MdmX complementation, luminescence | inhibition, % at 8 µM | 330,000 tested, 3% active | AID 485346;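 active = inhibition of at least 50% at 8 µM in the primary screen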
Target sequence (O15151 whole entry, looked up): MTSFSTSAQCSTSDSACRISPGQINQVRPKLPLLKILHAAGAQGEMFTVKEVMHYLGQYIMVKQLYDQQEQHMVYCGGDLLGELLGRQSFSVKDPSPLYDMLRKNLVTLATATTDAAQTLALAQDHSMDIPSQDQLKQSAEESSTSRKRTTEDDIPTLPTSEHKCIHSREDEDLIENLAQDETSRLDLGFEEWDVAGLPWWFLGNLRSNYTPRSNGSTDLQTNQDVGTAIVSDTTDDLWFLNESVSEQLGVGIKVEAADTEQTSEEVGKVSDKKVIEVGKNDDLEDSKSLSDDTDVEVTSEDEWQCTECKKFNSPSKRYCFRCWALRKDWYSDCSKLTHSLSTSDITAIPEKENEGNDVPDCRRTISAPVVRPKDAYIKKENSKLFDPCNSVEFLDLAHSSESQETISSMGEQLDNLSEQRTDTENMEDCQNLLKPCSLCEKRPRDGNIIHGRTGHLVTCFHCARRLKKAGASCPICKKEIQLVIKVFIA
Target sequence (Q00987 whole entry, looked up): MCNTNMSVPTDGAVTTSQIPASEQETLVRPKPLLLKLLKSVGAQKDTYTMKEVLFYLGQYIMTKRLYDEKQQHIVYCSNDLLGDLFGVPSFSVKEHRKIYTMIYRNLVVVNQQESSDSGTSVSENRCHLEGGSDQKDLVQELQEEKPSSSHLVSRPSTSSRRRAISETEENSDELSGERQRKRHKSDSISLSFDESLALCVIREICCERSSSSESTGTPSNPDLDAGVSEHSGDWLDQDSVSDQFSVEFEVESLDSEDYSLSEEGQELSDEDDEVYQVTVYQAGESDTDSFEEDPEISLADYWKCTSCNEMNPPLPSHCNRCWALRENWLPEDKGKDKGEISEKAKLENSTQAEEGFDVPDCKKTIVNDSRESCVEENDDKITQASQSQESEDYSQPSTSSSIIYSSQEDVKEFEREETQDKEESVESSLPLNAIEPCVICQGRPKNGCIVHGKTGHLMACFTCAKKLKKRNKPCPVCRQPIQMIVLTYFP
SKKanGAS inh: inhibitors of SKKanGAS S. pyogenes growth in kanamycin (SK-promoter or general growth effect); inhibition, % at 7.5 µM; BacTiter-Glo, 6 h; 300,000 tested, 1.3% active;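 active = mean replicate score, as percent of positive control median, at least 50; inconclusive = mean below 50 but one replicate at or above 50; inactive = mean and every replicate below 50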;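 note: strain carries kanamycin resistance gene driven by streptokinase promoter and grows in 40 µg/ml kanamycin; loss of luminescence reflects streptokinase promoter inhibition or plain growth inhibition; 0% = median of DMSO wells and 100% = positive control at its reference dose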
Beta cell apopt: blocks beta cell apoptosis; INS-1E cytokine-induced death, ATP luminescence, 48 h; percent of positive-control rescue, neutral wells zero; protection from apoptosis, % (concentration not given with the values); 300,000 tested, 0.8% active;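 active = Every replicate reaches about 75%, or at least half do and their mean reaches it too, limit read from the data; inconclusive = At least half of replicates reach the limit but their mean does not; inactive = Under half of replicates reach the limit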;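 note: 0% = cytokine-treated negative control wells and 100% = positive control rescue; higher means more ATP so stronger rescue from cytokine killing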
T cruzi inh: blocks replication of Trypanosoma cruzi | inhibition, % (test concentration not listed) | 300,000 tested, 1.4% active | T. cruzi beta-gal in NIH3T3, luminescence, 90 h;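 active = mean inhibition across valid replicates above about 55%, limit read from the data; inconclusive = mean below that limit but half or more replicates reach it; inactive = mean below it, under half of replicates reach it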;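 note: signal also drops with host cell toxicity which is not excluded here; 0% = plate median of DMSO wells and 100% = zero luminescence signal; higher percent means less beta-gal luminescence so fewer parasites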
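Assay system: NIH/3T3 host cells with β-galactosidase reporter T. cruzi; input: 5,000 host fibroblasts per well; compound: single 50 nL compound addition per well in DMSO; timing: ≥90 h infection period, 3 h prior cell attachment; measured by: GalScreen β-gal luminescence, detergent lysis, 60 min; evaluation: percent inhibition of parasite-derived β-gal signal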
Calb FLC: C. albicans growth modulation with fluconazole. growth inhibition, % (test concentration not listed). C. albicans CaCi-2 (fluconazole-resistant clinical isolate) + fluconazole, Alamar Blue growth, 48 h. 300,000 tested, 0.57% active;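 active = growth inhibition above about 58% in most replicates, limit read from the data, passing the limit was not always enough; inconclusive = exactly half the replicates above a set limit; inactive = most replicates below a set limit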;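 note: all wells also contain fluconazole at 8 µg/ml as a sub-toxic cotreatment; 0% = median of DMSO wells and 100% = median of geldanamycin control wells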
Mdm2 MdmX conf: human Mdm2/MdmX binding inhibition, confirmed | inhibition, % at 8 µM | luminescent assay | shares compounds with Mdm2 MdmX PPI | 10,000 tested, 55% active; in the data active = inhibition above about 40%
FLuc counter: counter-screen for Mdm2/MdmX inhibitors: full-length luciferase; shares compounds with Mdm2 MdmX PPI; SaOS-2 full-length luciferase counterscreen, luminescence; inhibition, % at 8 µM; 6,200 tested, 77% active; AID 504607;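 active = mean inhibition at 8 µM reaching about 37%, which flags the compound as non-specific, limit read from the data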;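 note: p53-null SaOS-2 cells with luciferase driven by a doxycycline-inducible promoter; compound on cells about two nights before reading with doxycycline added after day one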
Numbers without * were called inactive; ? = inconclusive; nt = not tested or not shown.

SMILES	CSC inhib	Mdm2 MdmX PPI	SKKanGAS inh	Beta cell apopt	T cruzi inh	Calb FLC	Mdm2 MdmX conf	FLuc counter
CN(C)c1cc[n+](CC(=O)c2ccc(-c3ccccc3)cc2)cc1	13	60*	-9	106*	56*	112*	44*	48*
Cc1cc(=O)[nH]c(N=N/C(=N/Nc2ccc(O)cc2)c2ccccc2)n1	-11	-1	14	11	40	-8	nt	nt
CCCn1c(C)cc(C(=O)CN2C(=O)c3ccccc3C2=O)c1C	-18	21	-9	2	4	-8	nt	nt
O=C(N[C@@H]1C/C=C\C[C@H](CC(=O)N(CCO)Cc2ccccc2)C(=O)N[C@@H](Cc2ccccc2)COC1=O)OCC1c2ccccc2-c2ccccc21	40	93*	nt	1	nt	nt	43*	59*
O=C(Nc1ccccn1)c1c(O)c2cccc3c2n(c1=O)CCC3	-11	39	23	-7	-24	-7	nt	nt
Cc1cc2c(cc1C)CSC(c1c(O)ccc3ccccc13)SC2	112*	75*	94*	7	7	61	37	57*
CCOC(=O)c1nn(-c2ccccc2C)c(=O)cc1OCC(=O)N1CCN(c2ccccc2)CC1	2	-10	-2	1	-7	-5	nt	nt
O=C(/C=C/c1ccco1)Nc1ccc(Cl)c(S(=O)(=O)N2CCOCC2)c1	-3	20	10	-3	-15	-6	nt	nt
COc1cc2c(cc1OC)C(c1cc(Br)ccc1F)N(C(=O)CCl)CC2 (stereo not given)	42	100*	-3	7	65*	-3	73*	55*
COC(=O)C1=C(C(=O)OC)[C@@H]2N(Cc3ccccc3)c3ccccc3[C@@]23C[C@@H](C(=O)OC)N(C(=O)c2cccs2)C3=N1	33	60*	3	-5	-5	1	21	nt
CC1CCCCC1NC(=O)CNC(=O)c1ccco1 (stereo not given)	-7	2	3	-3	-10	-8	nt	nt
CC(=O)Oc1cccc(C(=O)Nc2ccc(NC(=O)c3cccs3)cc2)c1	14	-33	4	8	9	21	nt	nt
COC(=O)c1c(NC(=O)COc2ccc(Cl)cc2)sc2c1CC(C)(C)NC2(C)C	10	95*	68*	102*	65*	32	99*	0
Cc1ccccc1Nc1nc(N)nc(CSc2nnnn2-c2ccccc2)n1	-6	11	-9	nt	3	-3	nt	nt
Cc1cccc(C(=O)Nc2ccccc2SCC2CSc3nc4ccccc4c(=O)n32)c1 (stereo not given)	14	63*	-2	nt	7	1	44*	107*
Cc1nn(CC(=O)NCc2cc3ccccc3[nH]2)c(C)c1[N+](=O)[O-]	-7	-2	2	-11	-6	-3	nt	nt
Cc1ccc(CSC(Nc2ccc(F)cc2)=C(C#N)C#N)cc1	7	91*	9	117*	-27	1	92*	24
O=C(NNC(=O)c1cc(Br)ccc1Cl)c1csc(N2CCOCC2)n1	4	-15	-6	-1	3	9	nt	nt
Cc1ccc2c(Cn3ccnc3)cc(=O)oc2c1C	-11	-9	2	0	1	7	nt	nt
CCOc1ccc(N2C(=O)CC(SC(=NC)Nc3ccc4c(c3)OCO4)C2=O)cc1 (stereo not given)	0	29	2	2	33	-1	nt	nt
Cn1c(C(=O)NCc2ccccc2)cc2oc3ccccc3c21	38	88*	1	3	19	14	87*	32
CC(O)CN1CCN(C(=O)CN2C(=O)NC(c3ccccc3)(c3ccccc3)C2=O)CC1 (stereo not given)	-11	3	-4	-3	-7	6	nt	nt
CCOC(=O)Cc1nnc2c(Nc3ccc(Cl)cc3)nc3nonc3n12	56	92*	?	27	24	-9	40*	44*
COc1ccccc1-c1cc(C(=O)N/N=C/c2ccc(C)s2)c2ccccc2n1	-11	71*	15	8	10	4	5	nt
CC(C)(C)c1cc(C(=O)N/N=C/c2ccccc2O)n(-c2ccccc2)n1	117*	70*	73*	85*	31	-10	77*	29
SMILES	CSC inhib	Mdm2 MdmX PPI	SKKanGAS inh	Beta cell apopt	T cruzi inh	Calb FLC	Mdm2 MdmX conf	FLuc counter
NS(=O)(=O)c1ccc(NNC(=O)c2ccccc2C(=O)O)cc1	-8	-22	-4	-3	13	-16	nt	nt
Cc1ccc(-c2cc(-c3ccc4c(c3)OCO4)c(C#N)c(N)n2)o1	2	57*	13	-7	15	26	27	nt
Cc1ccc(CNC(=O)Cc2csc(Nc3nc(=S)[nH]c4ccccc34)n2)cc1	-8	57*	3	0	21	35	42*	102*
Cc1ccccc1NS(=O)(=O)c1csc(C(N)=O)c1	3	15	-2	0	-16	-2	nt	nt
Cc1cc(C(=O)NC2CCCc3c2cnn3-c2cccc(C)c2C)no1 (stereo not given)	-2	93*	10	nt	-6	-5	94*	24
COc1ccc(-c2csc(NC(=O)c3ccccc3NS(=O)(=O)c3ccc(F)c(F)c3)n2)cc1	114*	90*	84*	87*	35	45	91*	22
CN(C)S(=O)(=O)c1cccc(NC(=O)COC(=O)c2c[nH]c(=O)[nH]c2=O)c1	0	-12	10	-2	-6	-33	nt	nt
C=CCn1c(SCCCC)nc(O)cc1=O	-1	6	15	-2	-13	-6	nt	nt
NS(=O)(=O)c1ccc(CCNS(=O)(=O)c2cccc3nsnc23)cc1	nt	-14	5	0	-7	-8	nt	nt
COc1ccccc1NC(=O)N1CCN(C(=O)c2ccco2)CC1	-10	11	15	2	-11	4	nt	nt
COc1cc(NC(=O)c2cc([N+](=O)[O-])ccc2N2CCOCC2)ccc1NC(=O)c1ccco1	6	6	-1	7	2	3	nt	nt
Cc1ccc(C(=O)NCc2ccncc2)cc1S(=O)(=O)N1CCCCC1	-19	23	-7	-2	9	-3	nt	nt
CCCCN(CC)CCNC(=O)c1cn(C)c(=O)c2c1c1ccccc1n2C	-6	14	3	-5	5	-5	nt	nt
COc1ccc2[nH]c3c(N4CCC(O)(c5cccc(C(F)(F)F)c5)CC4)ncnc3c2c1	6	75*	42	39	24	10	67*	32
Cc1ccc(S(=O)(=O)N/N=C\c2cn(CC(N)=O)c3ccccc23)cc1C	-7	52*	1	-4	11	1	28	nt
Cc1ccc(-c2csc(NC(=O)c3cccc(S(=O)(=O)N4CCN(C)CC4)c3)n2)cc1	20	73*	31	4	19	24	65*	39*

High-throughput results from PubChem BioAssay.
